Test system: patients with advanced solid tumors
Experiment: Phase I dose escalation, drug-related adverse events
Assay type: in vivo, human (Japanese patients)
Summary of the method: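 Open, non-randomised escalation in three-patient cohorts at 200, 400, 800 and 1,200 mg/m2 oral bid. Tablets taken >2 h after breakfast and supper for 28 consecutive days, with a single dose on day 1. Toxicity graded weekly by NCI-CTC v2.0. DLT: grade 3/4 non-haematologic or grade 4 haematologic toxicity. MTD: DLT in >33% within 4 weeks.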

[1] = 200 mg/m^2 bid (N = 3), G1, 28-days administration
[2] = 400 mg/m^2 bid (N = 3), G1, 28-days administration
[3] = 400 mg/m^2 bid (N = 3), G2, 28-days administration
[4] = 800 mg/m^2 bid (N = 6), G1, 28-days administration
[5] = 800 mg/m^2 bid (N = 6), G2, 28-days administration
[6] = 800 mg/m^2 bid (N = 6), G3, 28-days administration
[7] = 1,200 mg/m^2 bid (N = 3), G1, 28-days administration
[8] = 1,200 mg/m^2 bid (N = 3), G2, 28-days administration
[9] = Total, all dose levels (N = 15), 28-days administration

Q: How did the “Alanine aminotransferase increased, number of patients” value [1] turn out when Cc1[nH]c(/C=C2\C(=O)Nc3ccccc32)c(C)c1CCC(=O)O [TSU-68, (Z)-3-[2,4-dimethyl-5-(2-oxo-1,2-dihydro-indol-3-ylidenemethyl)-1H-pyrrol-3-yl]-propionic acid] was run?
A: 1

Q: What about the “Alkaline phosphatase increased, number of patients” value (“Alkaline phosphatase increased” below) [1] of the same compound?
A: 1

Q: What about the “Diarrhea, number of patients” value [1] of the same compound?
A: 3

Q: What about the “Face edema, number of patients” value [1] of the same compound?
A: 1

Q: What about the “Fatigue, number of patients” value [1] of the same compound?
A: 1

Q: And the “Nausea, number of patients” value [1]?
A: 1

Q: And the “Upper abdominal pain, number of patients” value [1]?
A: 1

Q: What about the “Urine discoloration, number of patients” value [1] of the same compound?
A: 3

Q: And the “Chest pain, number of patients” value (200 mg/m^2 bid (N = 3), G2, 28-days administration)?
A: 1

Q: What about the “Alkaline phosphatase increased” value [2] of the same compound?
A: 1

Q: And the “Chest pain, number of patients” value [2]?
A: 1

Q: And the “Diarrhea, number of patients” value [2]?
A: 1

Q: And the “Face edema, number of patients” value [2]?
A: 1

Q: And the “Fatigue, number of patients” value [2]?
A: 1

Q: What about the “Feces discolored, number of patients” value [2] of the same compound?
A: 1

Q: What about the “Urine discoloration, number of patients” value [2] of the same compound?
A: 3

Q: What about the “Albumin decreased, number of patients” value [3] of the same compound?
A: 1

Q: And the “Upper abdominal pain, number of patients” value [3]?
A: 1

Q: And the “Abdominal pain, number of patients” value [4]?
A: 2

Q: What about the “Alanine aminotransferase increased, number of patients” value [4] of the same compound?
A: 2

Q: And the “Albumin decreased, number of patients” value [4]?
A: 4

Q: What about the “Alkaline phosphatase increased” value [4] of the same compound?
A: 3

Q: And the “Anorexia, number of patients” value [4]?
A: 3

Q: And the “Diarrhea, number of patients” value [4]?
A: 2

Q: What about the “Face edema, number of patients” value [4] of the same compound?
A: 1

Q: And the “Fatigue, number of patients” value [4]?
A: 3

Q: What about the “Feces discolored, number of patients” value [4] of the same compound?
A: 6

Q: What about the “Nausea, number of patients” value [4] of the same compound?
A: 2

Q: What about the “Total protein decreased, number of patients” value [4] of the same compound?
A: 3

Q: And the “Urine discoloration, number of patients” value [4]?
A: 6

Q: And the “Vomiting, number of patients” value [4]?
A: 2

Q: And the “Abdominal pain, number of patients” value [5]?
A: 1

Q: And the “Anorexia, number of patients” value [5]?
A: 1

Q: What about the “Diarrhea, number of patients” value [5] of the same compound?
A: 2

Q: What about the “Fatigue, number of patients” value [5] of the same compound?
A: 1

Q: What about the “Anemia, number of patients” value [6] of the same compound?
A: 1

Q: And the “Arrhythmia, number of patients” value [6]?
A: 1

Q: And the “Thrombocytopenia, number of patients” value [6]?
A: 1

Q: What about the “Abdominal pain, number of patients” value [7] of the same compound?
A: 1

Q: And the “Alkaline phosphatase increased” value [7]?
A: 1

Q: And the “Anorexia, number of patients” value [7]?
A: 2

Q: And the “Chest pain, number of patients” value [7]?
A: 1

Q: And the “Diarrhea, number of patients” value [7]?
A: 1

Q: What about the “Face edema, number of patients” value [7] of the same compound?
A: 2

Q: What about the “Fatigue, number of patients” value [7] of the same compound?
A: 2

Q: What about the “Feces discolored, number of patients” value [7] of the same compound?
A: 3

Q: What about the “Upper abdominal pain, number of patients” value [7] of the same compound?
A: 2

Q: And the “Urine discoloration, number of patients” value [7]?
A: 3

Q: What about the “Abdominal pain, number of patients” value [8] of the same compound?
A: 1

Q: What about the “Albumin decreased, number of patients” value [8] of the same compound?
A: 1

Q: What about the “Anorexia, number of patients” value [8] of the same compound?
A: 1

Q: What about the “Diarrhea, number of patients” value [8] of the same compound?
A: 1

Q: What about the “Fatigue, number of patients” value [8] of the same compound?
A: 1

Q: What about the “Nausea, number of patients” value [8] of the same compound?
A: 1

Q: And the “Vomiting, number of patients” value [8]?
A: 1

Q: And the “Abdominal pain, number of patients” value (Total (N = 5), after 28 days)?
A: 1

Q: And the “Abdominal pain, patients (%)” value (Total (N = 5), after 28 days)?
A: (20) %

Q: And the “Alanine aminotransferase increased, number of patients” value (Total (N = 5), after 28 days)?
A: 3

Q: And the “Alkaline phosphatase increased” value (Total (N = 5), after 28 days)?
A: 2

Q: And the “Anorexia, number of patients” value (Total (N = 5), after 28 days)?
A: 1

Q: And the “Anorexia, patients (%)” value (Total (N = 5), after 28 days)?
A: (20) %

Q: And the “Arrhythmia, number of patients” value (Total (N = 5), after 28 days)?
A: 1

Q: What about the “Arrhythmia, patients (%)” value (Total (N = 5), after 28 days) of the same compound?
A: (20) %

Q: What about the “Chest pain, number of patients” value (Total (N = 5), after 28 days) of the same compound?
A: 2

Q: What about the “Diarrhea, number of patients” value (Total (N = 5), after 28 days) of the same compound?
A: 3

Q: What about the “Face edema, number of patients” value (Total (N = 5), after 28 days) of the same compound?
A: 3

Q: And the “Fatigue, number of patients” value (Total (N = 5), after 28 days)?
A: 4

Q: And the “Fatigue, patients (%)” value (Total (N = 5), after 28 days)?
A: (80) %

Q: And the “Feces discolored, number of patients” value (Total (N = 5), after 28 days)?
A: 4

Q: And the “Feces discolored, patients (%)” value (Total (N = 5), after 28 days)?
A: (80) %

Q: What about the “Nausea, number of patients” value (Total (N = 5), after 28 days) of the same compound?
A: 1

Q: What about the “Nausea, patients (%)” value (Total (N = 5), after 28 days) of the same compound?
A: (20) %

Q: What about the “Urine discoloration, number of patients” value (Total (N = 5), after 28 days) of the same compound?
A: 5

Q: What about the “Urine discoloration, patients (%)” value (Total (N = 5), after 28 days) of the same compound?
A: (100) %

Q: And the “Vomiting, number of patients” value (Total (N = 5), after 28 days)?
A: 1

Q: And the “Vomiting, patients (%)” value (Total (N = 5), after 28 days)?
A: (20) %

Q: What about the “Abdominal pain, number of patients” value [9] of the same compound?
A: 5

Q: And the “Abdominal pain, patients (%)” value [9]?
A: (33) %

Q: And the “Alanine aminotransferase increased, number of patients” value [9]?
A: 3

Q: And the “Alanine aminotransferase increased, patients (%)” value [9]?
A: (20) %

Q: What about the “Albumin decreased, number of patients” value [9] of the same compound?
A: 6

Q: What about the “Alkaline phosphatase increased” value [9] of the same compound?
A: 6

Q: And the “Anemia, number of patients” value [9]?
A: 1

Q: What about the “Arrhythmia, number of patients” value [9] of the same compound?
A: 1

Q: What about the “Chest pain, number of patients” value [9] of the same compound?
A: 3

Q: What about the “Chest pain, patients (%)” value [9] of the same compound?
A: (20) %

Q: What about the “Face edema, number of patients” value [9] of the same compound?
A: 5

Q: What about the “Face edema, patients (%)” value [9] of the same compound?
A: (33) %

Q: And the “Fatigue, number of patients” value [9]?
A: 9

Q: What about the “Nausea, number of patients” value [9] of the same compound?
A: 4

Q: And the “Thrombocytopenia, number of patients” value [9]?
A: 1

Q: And the “Total protein decreased, number of patients” value [9]?
A: 3

Q: What about the “Total protein decreased, patients (%)” value [9] of the same compound?
A: (20) %

Q: And the “Upper abdominal pain, number of patients” value [9]?
A: 4

Q: And the “Urine discoloration, number of patients” value [9]?
A: 15

Q: What about the “Urine discoloration, patients (%)” value [9] of the same compound?
A: (100) %

Q: What about the “Vomiting, number of patients” value [9] of the same compound?
A: 3

Q: And the “Vomiting, patients (%)” value [9]?
A: (20) %

Q: What about the “recommended dose for further studies” value (continuous oral bid between meals) of the same compound?
A: less than 800 mg/m^2 bid

Q: And the “tolerable dose for continuing treatment” value (oral bid between meals)?
A: ≤ 800 mg/m^2 bid

Q: What about the “acceptable dosage level in daily administration” value (oral, between meals, estimated) of the same compound?
A: 800 mg/m^2 bid
